# Compound activity: PubChem BioAssay, several laboratories
# In the library only some 6.5% were active in any assay of this set; here they are far more common.
# PostGolgi yeast: growth inhibition of a yeast mutant, post-Golgi transport screen. post-Golgi transport phenotypic cell assay. inhibition, % at 10 µM. actives 0.9% (n = 98,000). AID 739;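 note: yeast cells grown in 1536-well plates; yeast grown about 18 h at 30C before absorbance read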
# PTK2B oligo ant: Pyk2 (human) oligomerization antagonism | z-score (the deposit names both 25 µM and 10 µM) | actives 0.83% (n = 99,000) | Q14289 | Q293 cells, Pyk2 FERM NanoBiT luminescence; active compounds read low;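 active = Z-score of -3 or lower, scaled per plate to the spread of control and sample wells; inactive = z-score above -3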;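 note: negative z-score means lost luminescence so less FERM oligomerization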
# Target sequence (Q14289 whole entry, looked up): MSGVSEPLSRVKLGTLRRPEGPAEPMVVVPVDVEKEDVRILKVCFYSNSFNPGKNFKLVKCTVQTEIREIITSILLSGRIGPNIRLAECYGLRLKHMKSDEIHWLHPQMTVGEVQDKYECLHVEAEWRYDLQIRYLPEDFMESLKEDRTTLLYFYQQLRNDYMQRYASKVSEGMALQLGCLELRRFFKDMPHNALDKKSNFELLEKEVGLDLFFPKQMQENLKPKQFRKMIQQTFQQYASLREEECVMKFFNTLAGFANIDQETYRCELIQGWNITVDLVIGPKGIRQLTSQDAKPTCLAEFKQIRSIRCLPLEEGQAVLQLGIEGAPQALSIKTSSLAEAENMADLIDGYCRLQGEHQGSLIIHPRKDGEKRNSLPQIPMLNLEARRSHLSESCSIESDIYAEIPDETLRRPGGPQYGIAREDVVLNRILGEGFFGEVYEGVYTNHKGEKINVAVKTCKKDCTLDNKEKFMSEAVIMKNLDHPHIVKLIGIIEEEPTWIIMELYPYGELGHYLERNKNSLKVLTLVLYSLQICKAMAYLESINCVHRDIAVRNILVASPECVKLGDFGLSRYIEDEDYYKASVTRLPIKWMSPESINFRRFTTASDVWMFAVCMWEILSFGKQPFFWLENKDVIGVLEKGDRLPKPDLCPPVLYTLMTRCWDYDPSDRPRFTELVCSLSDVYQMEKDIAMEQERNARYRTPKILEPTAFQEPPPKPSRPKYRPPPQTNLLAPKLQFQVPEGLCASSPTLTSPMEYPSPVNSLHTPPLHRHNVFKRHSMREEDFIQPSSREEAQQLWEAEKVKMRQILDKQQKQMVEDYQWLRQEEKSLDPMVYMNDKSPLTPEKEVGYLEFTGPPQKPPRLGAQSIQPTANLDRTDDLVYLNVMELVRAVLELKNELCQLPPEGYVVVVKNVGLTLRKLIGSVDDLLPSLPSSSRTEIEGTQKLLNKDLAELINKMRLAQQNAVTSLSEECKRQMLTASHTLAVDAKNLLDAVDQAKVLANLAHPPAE
# PostGolgi ctrl: yeast control strain growth, post-Golgi counter-screen; efflux-deficient yeast background strain, growth absorbance A615, 16 h; inhibition, % at 10 µM; actives 5% (n = 98,000); AID 738
# Candida biofilm: kills Candida albicans biofilms | C. albicans biofilm + clotrimazole, Alamar Blue | inhibition, % at 6 µM | actives 0.14% (n = 85,000) | AID 834;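 active = inhibition above 20%; inactive = inhibition below 20%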;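 note: preformed 24 hr biofilms exposed to compound for 48 hr; 0% = biofilm without compound and 100% = blank killed by clotrimazole plus chlorhexidine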
# Ecoli WT expand: growth inhibitors of E. coli BW25113 wild type; OD600 absorbance; growth inhibition, % at 100 µM; actives 0.15% (n = 98,000); AID 710;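 active = growth inhibition above about 50% at one test dose, limit read from the data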;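 note: growth measured after 20 h incubation at 37 °C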
# tolC growth inh: growth inhibitors of E. coli BW25113 tolC mutant. AID 573. OD615. growth inhibition, % at 10 µM (by protocol). actives 2.2% (n = 65,000);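 active = growth inhibition at or above a cutoff equal to the mean over every tested compound plus 3 SD, cut at about 60% in these data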;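 note: growth measured after 20 h incubation at 37 °C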
#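 Test system: tolC-deleted E. coli BW25113 | Medium: LB with kanamycin 50 µg/mL | Compound dosing: Single concentration, 10 µM final per compound | Schedule: 37 °C, 20 h exposure | Measured by: OD at 615 nm | Evaluation: Percent growth inhibition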
# Starred values were filed as active, the others as inactive; / = no result shown. Cut-off read from the data, not from the text of the source, unless noted: active = inhibition above about 30%; inactive = the rest.
SMILES,PostGolgi yeast,PTK2B oligo ant,PostGolgi ctrl,Candida biofilm,Ecoli WT expand,tolC growth inh
O=C(Nc1ccccc1)C1=C(O)CC(c2ccoc2)CC1=Nc1ccccc1 (stereo not drawn),14,-0.8,46*,4,-7,35
CC(C)N(Cc1nc(-c2ccc(Cl)cc2)no1)C(=O)CCC1CCCC1,3,/,35*,8,4,72*
COCCn1c(=S)[nH]c2cc(C(=O)N3CCc4ccccc43)ccc2c1=O,-14,-1.2,96*,7,5,4
CCOCCn1c(SCc2cccc(C)c2)nc2c1c(=O)[nH]c(=O)n2C,6,/,41*,6,-2,13
O=c1c2ccccc2c(/C=N/n2cnnc2)c(O)n1-c1ccccc1F,4,0.43,21,8,-3,-4
N#CC1=C(N)N(c2ccccc2)C(=O)C1,3,-0.06,19,5,3,/
O=Cc1cc2ccccc2nc1SCc1ccc(Cl)cc1,68*,-1.6,23,/,-22,/
O=C(c1ccc(Cl)c(Cl)c1)c1cc(-c2ccccn2)c(N2CCOCC2)s1,-3,-1,56*,/,-18,/
COC(=O)c1c(NC(=O)CCc2ccc(C)o2)sc(C)c1C,4,0.26,5,4,1,61*
Nc1nn(S(=O)(=O)c2cccc3nsnc23)cc1-c1ccc(Br)cc1,79*,-0.67,72*,6,-8,58
Cc1cc(NCCOCCO)n2ncc(-c3ccc(Cl)cc3)c2n1,-6,-0.74,29,11,14,13
CC(NC(=O)Cc1cccs1)C(c1cccs1)N1CCN(c2ccccc2F)CC1 (stereo not drawn),6,-0.25,36*,10,-11,26
Cc1nc2cc(NCc3nc4ccccc4n3Cc3ccccc3)ccc2n1C,18,0.97,7,7,6,36
COc1cccc(C(=O)N2CCN(C(=O)c3cccc(F)c3)CC2)c1,-7,0,5,1,-3,-7
CCOC(=O)CN1CC23C=CC(O2)C(C(=O)Nc2ccc(OC)cc2OC)C3C1=O (stereo not drawn),-1,/,17,-13,2,-4
O=C(CCNS(=O)(=O)c1cccc2nsnc12)NC1CCCc2ccccc21 (stereo not drawn),14,0.32,7,3,5,11
CCCn1c(SCC(=O)N2c3ccccc3Sc3ccccc32)nc2c1c(=O)n(C)c(=O)n2C,14,-0.19,32*,10,-10,44
CC1CCCN(C(=O)CSCC(=O)Nc2nc(-c3cccs3)cs2)C1 (stereo not drawn),-5,/,64*,2,3,33
Cc1c(NC(=O)c2ccc(F)c(S(=O)(=O)N3CCOCC3)c2)c(=O)n(-c2ccccc2)n1C,1,1.7,7,6,-2,/
COC(=O)c1cc(-c2ccccc2)sc1NC(=O)CN1C(=O)c2ccccc2C1=O,1,-2.1,10,/,-15,/
COc1cc(/C=N/c2oc(-c3ccccc3)cc2C#N)ccc1O,15,0.08,19,/,5,/
O=C(CCS(=O)(=O)Cc1ccc(Cl)cc1)NCCCN1CCOCC1,-1,0.41,-6,4,7,/
CC(C)(C)n1nnnc1CN1CCSCC1,5,-0.17,4,6,-4,/
O=C(CN(c1ccc(F)cc1)S(=O)(=O)c1ccc2c(c1)OCCO2)NCC1CCCO1 (stereo not drawn),-5,-1.4,33*,3,1,-2
CCn1c2ccccc2c2cc(NC(=O)c3ccco3)ccc21,6,-0.55,19,1,-6,87*
COc1ccc(CNC(=O)C2CCN(S(=O)(=O)c3cc(OC)ccc3OC)CC2)cc1,-8,-0.16,16,0,-5,-4
O=C(COC(=O)c1c2c(nc3ccccc13)CCCC2)Nc1ccc2c(c1)OCO2,18,-3.5*,26,6,-8,47
Cc1ccc(N/C=C/C(=O)c2sc(-c3ccccc3)nc2C)cc1,2,1.2,4,/,-19,/
O=C(C1CCCN(S(=O)(=O)Cc2ccccc2)C1)N1CCC(Cc2ccccc2)CC1 (stereo not drawn),5,-1.1,34*,3,-5,/
CC1CCCCN1C(=O)CSCC(=O)Nc1nc(-c2cccs2)cs1 (stereo not drawn),-1,/,73*,-4,-6,28
